Drawing on ChEMBL document CHEMBL1150295, “Synthesis and receptor binding properties of 2beta-alkynyl and 2beta-(1,2,3-triazol)substituted 3beta-(substituted phenyl)tropane derivatives” (Bioorg Med Chem, 2008), this text covers IC50, Ki and Selectivity ratio for 13 compounds.

The structures appear in SMILES notation. pIC50, pKi: −log10 of the molar value.

Test [1] deals with Sodium-dependent dopamine transporter (Homo sapiens, UniProt Q01959). Briefly: Displacement of [3H]WIN-35428 from dopamine transporter. Put shortly: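 Competitive radioligand binding at membrane dopamine transporter; 0.5 nM [3H]WIN35,428 final concentration. Mean ± standard error of three or four experiments, each in triplicate.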
Sequence of Sodium-dependent dopamine transporter (Q01959 whole entry): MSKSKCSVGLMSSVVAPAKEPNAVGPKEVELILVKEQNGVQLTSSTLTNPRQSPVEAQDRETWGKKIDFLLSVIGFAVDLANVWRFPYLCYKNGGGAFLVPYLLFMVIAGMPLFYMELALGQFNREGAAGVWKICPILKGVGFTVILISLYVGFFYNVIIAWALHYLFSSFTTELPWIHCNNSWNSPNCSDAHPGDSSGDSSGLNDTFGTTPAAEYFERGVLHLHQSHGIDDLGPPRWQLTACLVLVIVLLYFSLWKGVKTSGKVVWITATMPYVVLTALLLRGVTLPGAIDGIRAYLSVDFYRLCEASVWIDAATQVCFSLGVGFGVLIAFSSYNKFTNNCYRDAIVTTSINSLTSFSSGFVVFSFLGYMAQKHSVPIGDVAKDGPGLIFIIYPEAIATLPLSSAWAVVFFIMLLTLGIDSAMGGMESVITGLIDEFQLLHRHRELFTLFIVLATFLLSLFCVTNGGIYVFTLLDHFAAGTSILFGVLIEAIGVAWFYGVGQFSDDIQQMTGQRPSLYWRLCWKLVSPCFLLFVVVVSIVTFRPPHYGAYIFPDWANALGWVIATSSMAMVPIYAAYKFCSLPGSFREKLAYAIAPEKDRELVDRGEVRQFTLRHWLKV
Test [2] concerns the target Sodium-dependent noradrenaline transporter (Homo sapiens, UniProt P23975). Description: Displacement of [3H]nisoxetine from norepinephrine transporter. (Loss of bound radioactivity is the signal in a displacement assay; it reports binding, not function.)
Test [3] addresses Sodium-dependent serotonin transporter (Homo sapiens, UniProt P31645). Description: Displacement of [3H]paroxetine from serotonin transporter.
The nature of test [4]: Selectivity for dopamine transporter over serotonin transporter.
Test [5] in a line: Selectivity for dopamine transporter over norepinephrine transporter.

A word on the pIC50: it is the IC50 on a negative log10 scale, so that one unit is a factor of ten. For orientation: pKi means the Ki on a negative log10 scale, so that one unit is a factor of ten. High values mean a small Ki, low ones a large Ki.

Sequence of Sodium-dependent serotonin transporter (P31645 whole entry): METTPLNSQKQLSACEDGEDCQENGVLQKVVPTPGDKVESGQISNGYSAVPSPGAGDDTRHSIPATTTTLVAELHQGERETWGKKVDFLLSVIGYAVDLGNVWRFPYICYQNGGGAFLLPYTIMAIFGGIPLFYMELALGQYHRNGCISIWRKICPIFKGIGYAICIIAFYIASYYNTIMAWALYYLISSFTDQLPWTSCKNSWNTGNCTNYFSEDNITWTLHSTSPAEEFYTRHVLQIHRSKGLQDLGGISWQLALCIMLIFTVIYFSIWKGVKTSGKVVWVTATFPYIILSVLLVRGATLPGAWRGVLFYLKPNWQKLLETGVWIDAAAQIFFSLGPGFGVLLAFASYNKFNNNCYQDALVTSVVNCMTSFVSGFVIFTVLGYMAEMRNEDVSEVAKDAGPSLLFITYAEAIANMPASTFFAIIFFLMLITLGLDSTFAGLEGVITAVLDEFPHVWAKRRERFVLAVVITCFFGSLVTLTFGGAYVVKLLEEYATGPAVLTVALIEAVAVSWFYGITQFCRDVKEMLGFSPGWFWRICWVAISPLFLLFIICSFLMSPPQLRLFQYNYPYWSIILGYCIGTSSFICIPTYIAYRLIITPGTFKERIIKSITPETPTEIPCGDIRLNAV
Sequence of Sodium-dependent noradrenaline transporter (P23975 whole entry): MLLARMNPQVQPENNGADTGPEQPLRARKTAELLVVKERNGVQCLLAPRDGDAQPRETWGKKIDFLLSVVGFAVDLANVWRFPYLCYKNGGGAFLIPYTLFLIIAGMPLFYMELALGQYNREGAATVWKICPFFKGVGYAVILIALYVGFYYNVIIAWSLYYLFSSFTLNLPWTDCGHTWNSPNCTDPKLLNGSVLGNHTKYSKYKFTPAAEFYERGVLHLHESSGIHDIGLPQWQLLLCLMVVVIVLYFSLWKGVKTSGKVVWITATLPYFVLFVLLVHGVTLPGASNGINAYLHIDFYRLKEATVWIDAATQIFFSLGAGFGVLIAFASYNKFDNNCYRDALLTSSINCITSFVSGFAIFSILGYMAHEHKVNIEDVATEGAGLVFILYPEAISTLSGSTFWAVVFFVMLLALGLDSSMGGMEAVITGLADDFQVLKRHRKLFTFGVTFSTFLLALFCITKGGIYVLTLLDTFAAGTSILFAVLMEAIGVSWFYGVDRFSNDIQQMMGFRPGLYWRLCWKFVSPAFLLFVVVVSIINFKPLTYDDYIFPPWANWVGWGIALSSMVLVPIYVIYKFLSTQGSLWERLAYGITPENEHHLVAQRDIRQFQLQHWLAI

For `Cc1ccc([C@H]2C[C@@H]3CC[C@H]([C@H]2C=C(Br)Br)N3C)cc1`, the pIC50 in test [1] was 9.64. Further, the pKi in test [2] is 8.47; in test [3], 7.41.
Take `Cc1ccc([C@H]2C[C@@H]3CC[C@H]([C@H]2C#Cc2ccccc2)N3C)cc1`: the pIC50 in test [1] is 9.10. Also, the pKi in test [2] is 7.51; in test [3], 6.14.
For the compound `CN1[C@H]2CC[C@@H]1[C@@H](C#Cc1ccc(N)cc1)[C@@H](c1ccc(Cl)cc1)C2`, the pIC50 in test [1] is 8.66. Further, the results for the pKi in test [2] and in test [3] were 7.30 and 7.72, respectively.
For the compound `Cc1ccc([C@H]2C[C@@H]3CC[C@H]([C@@H]2C=C(Br)Br)N3C)cc1`, the pIC50 in test [1] was 8.44. Further, the figures for the pKi in test [2] and in test [3] were 7.26 and 6.60, respectively.
`COC(=O)[C@H]1[C@@H](c2ccccc2)C[C@@H]2CC[C@H]1N2C` showed a pIC50 in test [1] of 7.64. Besides, in test [2], the pKi was 6.25.
Compound `C#C[C@H]1[C@@H](c2ccc(Cl)cc2)C[C@@H]2CC[C@H]1N2C` showed a pIC50 in test [1] of 8.44. Also, the pKi in test [2] is 7.12; in test [3], 7.74.
The matching figures for `CN1[C@H]2CC[C@@H]1[C@H](C=C(Br)Br)[C@@H](c1ccc(Cl)cc1)C2`: 8.85, 7.31 and 7.12.
Regarding `C#C[C@H]1[C@@H](c2ccc(C)cc2)C[C@@H]2CC[C@H]1N2C`, the pIC50 in test [1] was 7.96. Also, the pKi in test [2] is 6.82; in test [3], 7.27.
The like results for `CN1[C@H]2CC[C@@H]1[C@@H](C=C(Br)Br)[C@@H](c1ccc(Cl)cc1)C2` were, in that order, 9.49, 8.46 and 8.15.
Take `CN1[C@H]2CC[C@@H]1[C@@H](C#Cc1ccc([N+](=O)[O-])cc1)[C@@H](c1ccc(Cl)cc1)C2`: the Selectivity ratio is 689 in test [4] and 256 in test [5]. In test [1], this compound gave a pIC50 of 9.05. In addition, the pKi in test [2] is 6.64; in test [3] it was 6.21.
`CN1[C@H]2CC[C@@H]1[C@@H](c1cn(CCN3CCCCC3)nn1)[C@@H](c1ccc(Cl)cc1)C2` showed a pIC50 in test [1] of 8.10. Besides, the pKi in test [2] is 6.37; in test [3], 6.86.
Turning to `CN1[C@H]2CC[C@@H]1[C@@H](c1cn(Cc3ccccc3)nn1)[C@@H](c1ccc(Cl)cc1)C2`, in test [1], the pIC50 was 7.33. Also, the pKi was 5.59 in test [2] and 6.79 in test [3].
For the compound `CN1[C@H]2CC[C@@H]1[C@@H](C#Cc1ccccc1)[C@@H](c1ccc(Cl)cc1)C2`, the pIC50 in test [1] is 9.10. Besides, the pKi in test [2] is 7.85; in test [3] it was 7.09.
